In ChEMBL document CHEMBL3352487, “Synthesis, antibacterial activity, and biological evaluation of formyl hydroxyamino derivatives as novel potent peptide deformylase inhibitors against drug-resistant bacteria” (Eur J Med Chem, 2014):
In brackets after ≈: the same amount, converted by molar mass.

Key:
Mus musculus [1] = experiment: Acute toxicity in KM mouse assessed as lung abnormality at 250 mg/kg, iv measured for 14 days by necropsy; format: organism-based; design: dose 250 mg/kg, route intravenous; details: in vivo, 336 h
Summary of the method: (§1)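 Outbred KM mice (SPF, 20–25 g; nine male, ten female) given a single tail-vein injection of 100 or 250 mg/kg in PBS pH 6.5 with 20% DMSO over about 60 s. Behaviour, weight, coat colour, anal temperature, food and water intake, and urine and stool weight followed for 14 days. On day 14, gross necropsy of skin, lungs, heart, liver, kidneys and spleen.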

Mus musculus [2] = experiment: Acute toxicity in KM mouse assessed as kidney abnormality at 250 mg/kg, iv measured for 14 days by necropsy; format: organism-based; design: dose 250 mg/kg, route intravenous; details: in vivo, 336 h; summary of the method: as §1
Staphylococcus aureus [3] = experiment: Antimicrobial activity against Staphylococcus aureus isolate 934334 after 24 hrs by broth microdilution method; format: functional; details: isolate 934334, 24 h
Summary of the method: (§2)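 Broth microdilution following NCCLS M7-A4; ATCC strains and clinical isolates from a provincial hospital.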

[4] = Half life in Sprague-Dawley rat at 5 mg/kg, iv; format: ADME, organism-based; design: dose 5 mg/kg, route intravenous; details: in vivo
Staphylococcus aureus [5] = experiment: Antimicrobial activity against Staphylococcus aureus after 24 hrs by broth microdilution method; format: functional; summary of the method: as §2
Staphylococcus aureus [6] = experiment: Antimicrobial activity against Staphylococcus aureus isolate RN4220 pmz1 after 24 hrs by broth microdilution method; format: functional; details: isolate RN4220 pmz1, 24 h
Summary of the method: (§3)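 Broth microdilution following NCCLS M7-A4, using ATCC strains and clinical isolates from a provincial hospital.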

Staphylococcus aureus [7] = experiment: Antimicrobial activity against Staphylococcus aureus isolate RUSSELL after 24 hrs by broth microdilution method; format: functional; summary of the method: as §3
Staphylococcus aureus [8] = experiment: Antimicrobial activity against Staphylococcus aureus WCUH29 after 24 hrs by broth microdilution method; format: functional; details: WCUH29, 24 h; summary of the method: as §2
[9] = Mean residence time (0 to t) in Sprague-Dawley rat at 5 mg/kg, iv; format: ADME, organism-based; design: dose 5 mg/kg, route intravenous; details: in vivo
Streptococcus pneumoniae = experiment: Antimicrobial activity against Streptococcus pneumoniae 1629 after 24 hrs by broth microdilution method; format: functional; details: Streptococcus pneumoniae, 1629, 24 h; summary of the method: as §2
Staphylococcus aureus [10] = experiment: Antimicrobial activity against Staphylococcus aureus isolate 934324 after 24 hrs by broth microdilution method; format: functional; details: isolate 934324, 24 h; summary of the method: as §2
Mus musculus [11] = experiment: Acute toxicity in KM mouse assessed as liver abnormality at 250 mg/kg, iv measured for 14 days by necropsy; format: organism-based; design: dose 250 mg/kg, route intravenous; details: in vivo, 336 h; summary of the method: as §1
[12] = Acute toxicity in iv dosed KM mouse measured for 14 days; format: organism-based; details: in vivo
Summary of the method: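 Outbred KM mice (SPF, 20–25 g; nine male, ten female) given a single tail-vein i.v. dose of 100 or 250 mg/kg, formulated in PBS pH 6.5 containing 20% DMSO. Behaviour, weight, coat, anal temperature, food and water intake, and excreta monitored daily for 14 days, then necropsy.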

Escherichia coli [13] = experiment: Antimicrobial activity against Escherichia coli isolate 2 after 24 hrs by broth microdilution method; format: functional; details: isolate 2, 24 h; summary of the method: as §2
Staphylococcus aureus [14] = experiment: Antimicrobial activity against Staphylococcus aureus MRSA08-12 in peritonitis mouse model administered intravenously as single dose; format: functional; details: MRSA08-12, iv
[15] = Stability of the compound in artificial gastric juice measured every 2 hrs for 12 hrs by HPLC analysis; format: ADME; details: simulated gi fluid
Staphylococcus aureus [16] = experiment: Antimicrobial activity against Staphylococcus aureus isolate 929003 after 24 hrs by broth microdilution method; format: functional; details: isolate 929003, 24 h; summary of the method: as §2
[17] = Mean residence time (0 to t) in Sprague-Dawley rat at 25 mg/kg, po; format: ADME, organism-based; design: dose 25 mg/kg, route oral; details: in vivo
[18] = AUC (0 to t) in Sprague-Dawley rat at 5 mg/kg, iv; format: ADME, organism-based; design: dose 5 mg/kg, route intravenous; details: plasma
Escherichia coli [19] = experiment: Antimicrobial activity against Escherichia coli isolate 1 after 24 hrs by broth microdilution method; format: functional; details: isolate 1, 24 h; summary of the method: as §2
Staphylococcus aureus [20] = experiment: Antimicrobial activity against Staphylococcus aureus OXFORD after 24 hrs by broth microdilution method; format: functional; summary of the method: as §3
[21] = AUC (0 to infinity) in Sprague-Dawley rat at 5 mg/kg, iv; format: ADME, organism-based; design: time infinity, dose 5 mg/kg, route intravenous; details: plasma
Streptococcus pyogenes = experiment: Antimicrobial activity against Streptococcus pyogenes 1307006P after 24 hrs by broth microdilution method; format: functional; summary of the method: as §2
Mus musculus [22] = experiment: Acute toxicity in KM mouse assessed as skin abnormality at 250 mg/kg, iv measured for 14 days by necropsy; format: organism-based; design: dose 250 mg/kg, route intravenous; details: in vivo, 336 h; summary of the method: as §1
Staphylococcus aureus [23] = experiment: Antimicrobial activity against Staphylococcus aureus isolate NEQAS 4026 after 24 hrs by broth microdilution method; format: functional; details: isolate NEQAS 4026, 24 h; summary of the method: as §2
Staphylococcus aureus [24] = experiment: Antimicrobial activity against methicillin-susceptible Staphylococcus aureus after 24 hrs by broth microdilution method; format: functional; summary of the method: as §2
Staphylococcus aureus [25] = experiment: Antimicrobial activity against Staphylococcus aureus MRSA08-12 in peritonitis mouse model assessed as mortality of host at 1.25 mg/kg, iv as single dose relative to control; format: functional
Summary of the method: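 Outbred KM mice (20–25 g) infected i.p. with a 90–100% lethal dose (5 × 10^7 CFU/mL) in 0.5 mL brain heart infusion broth with 5% mucin. Single i.v. dose of 1.25–20 mg/kg in 20% DMSO, 0.1 mL. Ten mice per dose; daily monitoring for 14 days; ED50 from cumulative mortality by Bliss's method.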

[26] = Solubility of the compound in artificial gastric juice measured every 2 hrs for 12 hrs by HPLC analysis; format: ADME; details: simulated gi fluid
Escherichia coli [27] = experiment: Antimicrobial activity against Escherichia coli isolate 3 after 24 hrs by broth microdilution method; format: functional; details: isolate 3, 24 h; summary of the method: as §2
Staphylococcus aureus [28] = experiment: Antimicrobial activity against methicillin-resistant Staphylococcus aureus after 24 hrs by broth microdilution method; format: functional; summary of the method: as §3
[29] = Protein binding in CD1 mouse plasma at 2 uM by equilibrium dialysis; format: ADME, cell-free; details: read-out: PPB (converted)
Staphylococcus aureus [30] = experiment: Antimicrobial activity against Staphylococcus aureus isolate RN1024 after 24 hrs by broth microdilution method; format: functional; details: isolate RN1024, 24 h; summary of the method: as §3
hERG (KCNH2) = hERG (KCNH2) (Homo sapiens, UniProt Q12809); experiment: Inhibition of human ERG at 10 uM
Staphylococcus aureus [31] = experiment: Antimicrobial activity against Staphylococcus aureus isolate CL 1033 after 24 hrs by broth microdilution method; format: functional; details: isolate CL 1033, 24 h; summary of the method: as §2
[32] = Solubility of the compound in artificial intestinal juice measured every 2 hrs for 12 hrs by HPLC analysis; format: physicochemical; details: simulated gi fluid
[33] = Clearance in Sprague-Dawley rat at 5 mg/kg, iv; format: ADME, organism-based; design: dose 5 mg/kg, route intravenous; details: in vivo
Staphylococcus aureus [34] = experiment: Antimicrobial activity against Staphylococcus aureus isolate NEQAS 4158 after 24 hrs by broth microdilution method; format: functional; details: isolate NEQAS 4158, 24 h; summary of the method: as §2
[35] = Oral bioavailability in Sprague-Dawley rat at 25 mg/kg; format: ADME, organism-based; details: in vivo
Staphylococcus aureus [36] = experiment: Antimicrobial activity against Staphylococcus aureus isolate Smith ATCC 13709 after 24 hrs by broth microdilution method; format: functional; details: isolate Smith ATCC 13709, 24 h; summary of the method: as §3
Staphylococcus aureus [37] = experiment: Antimicrobial activity against Staphylococcus aureus isolate CL 939 after 24 hrs by broth microdilution method; format: functional; details: isolate CL 939, 24 h; summary of the method: as §3
Staphylococcus aureus [38] = experiment: Antimicrobial activity against Staphylococcus aureus isolate 68/8684 after 24 hrs by broth microdilution method; format: functional; details: isolate 68/8684, 24 h; summary of the method: as §2
Staphylococcus aureus [39] = experiment: Antimicrobial activity against Staphylococcus aureus isolate SWEETING after 24 hrs by broth microdilution method; format: functional; summary of the method: as §3
Haemophilus influenzae = experiment: Antimicrobial activity against AcrA-deficient Haemophilus influenzae H128 after 24 hrs by broth microdilution method; format: functional; details: H128, 24 h; summary of the method: as §2
Staphylococcus aureus [40] = experiment: Antimicrobial activity against Staphylococcus aureus ATCC 29213 after 24 hrs by broth microdilution method; format: functional; details: ATCC 29213, 24 h; summary of the method: as §2

Sequence of hERG (KCNH2) (Q12809 whole entry): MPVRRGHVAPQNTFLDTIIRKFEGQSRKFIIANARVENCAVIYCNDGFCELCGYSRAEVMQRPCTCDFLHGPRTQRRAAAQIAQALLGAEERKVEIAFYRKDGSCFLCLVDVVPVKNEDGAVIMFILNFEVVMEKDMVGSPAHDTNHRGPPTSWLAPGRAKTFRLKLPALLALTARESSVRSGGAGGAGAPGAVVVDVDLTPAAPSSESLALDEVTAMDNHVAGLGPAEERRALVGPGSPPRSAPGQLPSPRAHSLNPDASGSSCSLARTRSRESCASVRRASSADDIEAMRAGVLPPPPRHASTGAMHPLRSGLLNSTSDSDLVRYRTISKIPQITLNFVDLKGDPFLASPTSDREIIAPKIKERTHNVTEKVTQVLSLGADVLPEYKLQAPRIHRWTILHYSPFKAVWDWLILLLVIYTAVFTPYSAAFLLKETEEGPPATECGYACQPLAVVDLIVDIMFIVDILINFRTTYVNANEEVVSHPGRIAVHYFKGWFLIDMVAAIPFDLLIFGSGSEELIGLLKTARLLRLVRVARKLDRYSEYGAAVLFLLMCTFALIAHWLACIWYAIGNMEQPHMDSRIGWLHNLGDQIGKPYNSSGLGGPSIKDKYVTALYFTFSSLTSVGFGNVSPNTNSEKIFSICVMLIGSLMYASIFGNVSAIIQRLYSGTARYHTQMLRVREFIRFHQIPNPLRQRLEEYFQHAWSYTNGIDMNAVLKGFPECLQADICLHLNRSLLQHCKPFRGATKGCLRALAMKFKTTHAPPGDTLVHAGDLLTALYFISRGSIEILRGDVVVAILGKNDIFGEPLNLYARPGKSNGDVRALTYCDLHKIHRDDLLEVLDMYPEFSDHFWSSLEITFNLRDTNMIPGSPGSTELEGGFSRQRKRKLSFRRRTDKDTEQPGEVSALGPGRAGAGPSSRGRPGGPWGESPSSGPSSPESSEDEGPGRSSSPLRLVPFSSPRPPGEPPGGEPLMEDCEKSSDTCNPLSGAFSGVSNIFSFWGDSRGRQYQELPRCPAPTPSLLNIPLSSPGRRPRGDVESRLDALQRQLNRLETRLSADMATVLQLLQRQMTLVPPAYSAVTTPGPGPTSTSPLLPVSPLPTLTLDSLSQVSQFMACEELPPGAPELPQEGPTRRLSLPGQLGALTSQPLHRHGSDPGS

Structure (SMILES): CCCC[C@H](CN(O)C=O)C(=O)N1CC=C[C@H]1C(=O)Nc1ccc(F)c[n+]1[O-]
- Activity (Mus musculus [1]): Non-toxic
- Activity (Mus musculus [2]): Non-toxic
- MIC (Staphylococcus aureus [3]): 1 µg/mL (≈ 2.54 µM)
- half-life [4]: 1.17 h
- MIC (Staphylococcus aureus [5]): 0.5 µg/mL (≈ 1.27 µM)
- MIC (Staphylococcus aureus [6]): 0.5 µg/mL (≈ 1.27 µM)
- MIC (Staphylococcus aureus [7]): 0.5 µg/mL (≈ 1.27 µM)
- MIC (Staphylococcus aureus [8]): 0.125 µg/mL (≈ 0.317 µM)
- MRT last [9]: 0.564 h
- MIC (Streptococcus pneumoniae): 1 µg/mL (≈ 2.54 µM)
- MIC (Staphylococcus aureus [10]): 1 µg/mL (≈ 2.54 µM)
- Activity (Mus musculus [11]): Non-toxic
- LD50 at 336 h [12]: > 250 mg/kg
- MIC (Escherichia coli [13]): 64 µg/mL (≈ 162 µM)
- ED50 (Staphylococcus aureus [14]): 6.25 mg/kg
- Stability [15]: Stable
- MIC (Staphylococcus aureus [16]): 2 µg/mL (≈ 5.07 µM)
- MRT last [17]: 2.34 h
- AUC(0-t) [18]: 1950 ng·h/mL
- MIC (Escherichia coli [19]): > 64 µg/mL
- MIC (Staphylococcus aureus [20]): 0.5 µg/mL (≈ 1.27 µM)
- AUC(0-inf) [21]: 1960 ng·h/mL
- MIC (Streptococcus pyogenes): 2 µg/mL (≈ 5.07 µM)
- Activity (Mus musculus [22]): Non-toxic
- MIC (Staphylococcus aureus [23]): 1 µg/mL (≈ 2.54 µM)
- MIC (Staphylococcus aureus [24]): 1 µg/mL (≈ 2.54 µM)
- mortality at 1.25 mg/kg (Staphylococcus aureus [25]): 100%
- solubility [26]: soluble
- MIC (Escherichia coli [27]): 64 µg/mL (≈ 162 µM)
- MIC (Staphylococcus aureus [28]): 0.5 µg/mL (≈ 1.27 µM)
- fraction unbound at 2 µM [29]: 0.467
- MIC (Staphylococcus aureus [30]): 0.5 µg/mL (≈ 1.27 µM)
- inhibition at 10 µM (hERG (KCNH2)): 6.71%
- MIC (Staphylococcus aureus [31]): 1 µg/mL (≈ 2.54 µM)
- solubility [32]: soluble
- clearance [33]: 46.8 mL/min/kg
- MIC (Staphylococcus aureus [34]): 1 µg/mL (≈ 2.54 µM)
- bioavailability [35]: 34.6%
- MIC (Staphylococcus aureus [36]): 0.25 µg/mL (≈ 0.634 µM)
- MIC (Staphylococcus aureus [37]): 0.125 µg/mL (≈ 0.317 µM)
- MIC (Staphylococcus aureus [38]): > 16 µg/mL
- MIC (Staphylococcus aureus [39]): 0.125 µg/mL (≈ 0.317 µM)
- MIC (Haemophilus influenzae): ≤ 0.06 µg/mL
- MIC (Staphylococcus aureus [40]): 1 µg/mL (≈ 2.54 µM)
